ChEMBL document CHEMBL4145675, “2-Phenylquinoline S. aureus NorA Efflux Pump Inhibitors: Evaluation of the Importance of Methoxy Group Introduction” (J Med Chem, 2018)
In brackets after ≈: the same amount, converted by molar mass. Activity calls are given as the source filed them. The calls are words filed in the database; no cut-off is given here.

Legend:
[1] = target: T1, Quinolone resistance protein NorA (Staphylococcus aureus) (UniProt P0A0J7); experiment: Inhibition of NorA in Staphylococcus aureus SA-1199B expressing GrlA A116E mutant assessed as reduction in EtBr efflux at 50 uM incubated for 5 mins by fluorescence based assay
T1 sequence (whole entry): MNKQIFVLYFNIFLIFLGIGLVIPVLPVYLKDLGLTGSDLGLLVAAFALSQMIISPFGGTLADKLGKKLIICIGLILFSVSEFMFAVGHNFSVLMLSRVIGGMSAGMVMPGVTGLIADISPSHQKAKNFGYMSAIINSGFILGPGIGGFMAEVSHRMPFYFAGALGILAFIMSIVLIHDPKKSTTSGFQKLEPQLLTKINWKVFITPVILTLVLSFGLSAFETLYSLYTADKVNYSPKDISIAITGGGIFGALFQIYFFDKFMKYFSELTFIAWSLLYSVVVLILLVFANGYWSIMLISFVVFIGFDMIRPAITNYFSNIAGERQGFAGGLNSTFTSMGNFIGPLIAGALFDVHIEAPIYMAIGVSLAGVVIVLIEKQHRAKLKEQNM
Summary of the method: (§1)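 Cells were grown overnight in cation-supplemented Mueller-Hinton broth at 35 °C and subcultured to OD600 0.7–0.8. They were loaded at OD600 0.8 with 25 µM EtBr plus 100 µM CCCP (final) for 20 min at room temperature. Cells were then resuspended in fresh broth with or without compound, 50 µM for the single-point screen or a concentration series for IC50. Fluorescence (ex 485/em 645 nm) was read for 5 min. Inhibition was calculated from the fluorescence decrease versus untreated cells. Biological triplicate, each run twice.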

[2] = target: Quinolone resistance protein NorA (Staphylococcus aureus, UniProt P0A0J7, A116E); experiment: Inhibition of NorA in Staphylococcus aureus SA-1199B expressing GrlA A116E mutant assessed as reduction in EtBr efflux incubated for 5 mins by fluorescence based assay; summary of the method: as §1
[3] = test system: Staphylococcus aureus; experiment: Antimicrobial activity against Staphylococcus aureus SA-1199B expressing wild type norA and co-expressing GrlA A116E mutant by microdilution method; type: organism-based; details: in vivo
Summary of the method: (§2)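 CLSI broth microdilution MIC of the compound alone. Strains: SA-K1902 (norA deleted), SA-K2378 (SA-K1902 carrying norA plus its promoter on multicopy plasmid pCU1), SA-1199B (norA overexpressing, GrlA A116E).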

[4] = test system: Staphylococcus aureus; experiment: Synergistic potentiation of ciprofloxacin-induced antimicrobial activity against wild type Staphylococcus aureus ATCC 25923 at 0.78 to 100 ug/ml by microdilution method based Checkerboard assay; type: functional, organism-based
[5] = target: T1, Quinolone resistance protein NorA (Staphylococcus aureus); experiment: Inhibition of NorA in Staphylococcus aureus SA-1199B expressing GrlA A116E mutant assessed as minimal potentiating drug concentration causing 8 fold reduction in ciprofloxacin MIC by microdilution method based Checkerboard assay
[6] = test system: Staphylococcus aureus; experiment: Antimicrobial activity against Staphylococcus aureus SA-1199B expressing wild type norA by microdilution method; type: organism-based; details: in vivo
Summary of the method: (§3)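 Broth microdilution MIC per CLSI guidelines. ATCC 25923 is norA wild-type. SA-1199B overexpresses norA and carries an A116E GrlA substitution.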

[7] = target: T1, Quinolone resistance protein NorA (Staphylococcus aureus); experiment: Inhibition of NorA in Staphylococcus aureus SA-1199B expressing GrlA A116E mutant assessed as synergistic potentiation of ciprofloxacin-induced antimicrobial activity at 0.78 ug/ml by microdilution method based Checkerboard assay
[8] = target: T1, Quinolone resistance protein NorA (Staphylococcus aureus); experiment: Inhibition of NorA in Staphylococcus aureus SA-1199B expressing GrlA A116E mutant assessed as synergistic potentiation of ciprofloxacin-induced antimicrobial activity at 0.78 to 100 ug/ml by microdilution method based Checkerboard assay
[9] = test system: Staphylococcus aureus; experiment: Synergistic potentiation of ciprofloxacin-induced antimicrobial activity against Staphylococcus aureus SA-1199 at 0.78 to 100 ug/ml by microdilution method based Checkerboard assay; type: functional, organism-based
[10] = test system: Staphylococcus aureus; experiment: Antimicrobial activity against Staphylococcus aureus ATCC 25923 by microdilution method; type: organism-based; details: in vivo; summary of the method: as §3
[11] = test system: Staphylococcus aureus; experiment: Antimicrobial activity against NorA deficient Staphylococcus aureus SA-K1902 by microdilution method; type: organism-based; details: in vivo; summary of the method: as §2

Row | Structure (SMILES) | inhibition [1] | IC50 [2] | MIC [3] | synergistic potentiation of ciprofloxacin activity [4] | Activity [5] | MIC [6] | inhibition [7] | inhibition [8] | inhibition [9] | MIC [10] | MIC [11]
1 | CCCOc1ccc(-c2cc(OCCN3CCCCCC3)c3c(OC)cc(OC)cc3n2)cc1 | 74.1% | – | – | – | – | – | – | – | – | – | –
2 | CCCOc1ccc(-c2cc(O)c3c(OC)cccc3n2)cc1 | 91.4% | 4.1 µM | 40.4 µM (≈ 12.5 µg/mL) | – | – | – | – | – | – | – | –
3 | CCCOc1ccc(-c2cc(OCCN(CC)CC)c3c(OC)cccc3n2)cc1 | 96.5% | 9.4 µM | 30.6 µM (≈ 12.5 µg/mL) | Active | 3.13 µg/mL | 12.5 µg/mL (≈ 30.6 µM) | Active | Active | Active | 12.5 µg/mL (≈ 30.6 µM) | –
4 | CCCOc1ccc(-c2cc(OCCN3CCCCC3)c3cccc(OC)c3n2)cc1 | 88.7% | 11.9 µM | 238 µM (≈ 100 µg/mL) | – | – | – | – | – | – | – | –
5 | CCCOc1ccc(-c2cc(O)c3ccc(OC)cc3n2)cc1 | 55.7% | – | – | – | – | – | – | – | – | – | –
6 | CCCOc1ccc(-c2cc(OCCCN(C)C)c3cc(OC)ccc3n2)cc1 | 79.5% | – | – | – | – | – | – | – | – | – | –
7 | CCCOc1ccc(-c2cc(OCCN3CCNCC3)c3ccc(OC)cc3n2)cc1 | 100% | 5.5 µM | 237 µM (≈ 99.9 µg/mL) | Active | 6.25 µg/mL | 100 µg/mL (≈ 237 µM) | – | Active | Active | 100 µg/mL (≈ 237 µM) | –
8 | CCCOc1ccc(-c2cc(OCCN3CCCCCC3)c3cccc(OC)c3n2)cc1 | 72.8% | – | – | – | – | – | – | – | – | – | –
9 | CCCOc1ccc(-c2cc(OCCN3CCN(Cc4ccccc4)CC3)c3cc(OC)ccc3n2)cc1 | 32% | – | – | – | – | – | – | – | – | – | –
10 | CCCOc1ccc(-c2cc(OCCCN(C)C)c3cccc(OC)c3n2)cc1 | 64.7% | – | – | – | – | – | – | – | – | – | –
11 | CCCOc1ccc(-c2cc(OCCN3CCc4cc(OC)c(OC)cc4C3)c3ccc(OC)cc3n2)cc1 | 91% | 4.7 µM | > 189 µM | Active | 3.13 µg/mL | > 100 µg/mL | Active | Active | Active | > 100 µg/mL | –
12 | CCCOc1ccc(-c2cc(OCCCl)c3cc(OC)ccc3n2)cc1 | 10.5% | – | – | – | – | – | – | – | – | – | –
13 | CCCOc1ccc(-c2cc(OCCN3CCCCCC3)c3cc(OC)cc(OC)c3n2)cc1 | 80.3% | 1.8 µM | > 215 µM | Active | 1.56 µg/mL | > 100 µg/mL | Active | Active | Active | > 100 µg/mL | –
14 | CCCOc1ccc(-c2cc(OCCN3CCCCCC3)c3cc(OC)ccc3n2)cc1 | 92.2% | 8.1 µM | 28.7 µM (≈ 12.5 µg/mL) | Active | < 3.13 µg/mL | 25 µg/mL (≈ 57.5 µM) | – | Active | Active | 12.5 µg/mL (≈ 28.8 µM) | –
15 | CCCOc1ccc(-c2cc(OCCN3CCc4cc(OC)c(OC)cc4C3)c3cc(OC)ccc3n2)cc1 | 33% | – | – | – | – | – | – | – | – | – | –
16 | CCCOc1ccc(-c2cc(OCCN(CC)CC)c3cccc(OC)c3n2)cc1 | 83.1% | 13.7 µM | 245 µM (≈ 100 µg/mL) | – | – | – | – | – | – | – | –
17 | CCCOc1ccc(-c2cc(OCCN3CCCCCC3)c3cc(OC)c(OC)cc3n2)cc1 | 67.9% | – | – | – | – | – | – | – | – | – | –
18 | CCCOc1ccc(-c2cc(OCCN3CCCCC3)c3c(OC)cc(OC)cc3n2)cc1 | 49.7% | – | – | – | – | – | – | – | – | – | –

Row | Structure (SMILES) | inhibition [1] | IC50 [2] | MIC [3] | synergistic potentiation of ciprofloxacin activity [4] | Activity [5] | MIC [6] | inhibition [7] | inhibition [8] | inhibition [9] | MIC [10] | MIC [11]
19 | CCCOc1ccc(-c2cc(OCCCN(C)C)c3ccc(OC)cc3n2)cc1 | 100% | 4.3 µM | 232 µM (≈ 91.5 µg/mL) | Active | 6.25 µg/mL | 100 µg/mL (≈ 253 µM) | – | Active | Active | 100 µg/mL (≈ 253 µM) | –
20 | CCCOc1ccc(-c2cc(OCCN3CCc4cc(OC)c(OC)cc4C3)c3cccc(OC)c3n2)cc1 | 65.5% | – | – | – | – | – | – | – | – | – | –
21 | CCCOc1ccc(-c2cc(OCCN3CCCCCC3)c3ccc(OC)cc3n2)cc1 | 91.3% | 4.9 µM | 212.3 µM (≈ 92.3 µg/mL) | Active | 3.13 µg/mL | 100 µg/mL (≈ 230 µM) | Active | Active | Active | > 100 µg/mL | –
22 | CCCOc1ccc(-c2cc(OCCCl)c3ccc(OC)cc3n2)cc1 | 57.5% | – | – | – | – | – | – | – | – | – | –
23 | CCCOc1ccc(-c2cc(OCCN3CCCCC3)c3c(OC)cccc3n2)cc1 | 83.4% | 19.1 µM | 59.4 µM (≈ 25 µg/mL) | – | – | – | – | – | – | – | –
24 | CCCOc1ccc(-c2cc(OCCN(CC)CC)c3cc(OC)cc(OC)c3n2)cc1 | 92.4% | 4.6 µM | > 228 µM | Active | 6.25 µg/mL | > 100 µg/mL | – | Active | Active | 100 µg/mL (≈ 228 µM) | –
25 | CCCOc1ccc(-c2cc(OCCN(CC)CC)c3c(OC)cc(OC)cc3n2)cc1 | 93.1% | 2.8 µM | > 228 µM | Active | 1.56 µg/mL | > 100 µg/mL | – | Active | Active | 100 µg/mL (≈ 228 µM) | 25 µg/mL (≈ 57 µM)
26 | CCCOc1ccc(-c2cc(OCCN3CCNCC3)c3cccc(OC)c3n2)cc1 | 100% | 9.9 µM | > 237 µM | Active | 25 µg/mL | > 100 µg/mL | – | Active | Active | > 100 µg/mL | –
27 | CCCOc1ccc(-c2cc(OCCN3CCN(Cc4ccccc4)CC3)c3ccc(OC)cc3n2)cc1 | 92.1% | 7.3 µM | > 195 µM | Active | > 100 µg/mL | > 100 µg/mL | – | Active | Active | > 100 µg/mL | –
28 | CCCOc1ccc(-c2cc(O)c3cc(OC)c(OC)cc3n2)cc1 | 79.2% | – | – | – | – | – | – | – | – | – | –
29 | CCCOc1ccc(-c2cc(OCCCl)c3cccc(OC)c3n2)cc1 | 6.8% | – | – | – | – | – | – | – | – | – | –
30 | CCCOc1ccc(-c2cc(OCCN3CCCCC3)c3cc(OC)c(OC)cc3n2)cc1 | 92.1% | 3.9 µM | > 222 µM | Active | 3.13 µg/mL | > 100 µg/mL | – | Active | Active | 100 µg/mL (≈ 222 µM) | –
31 | CCCOc1ccc(-c2cc(OCCN3CCNCC3)c3cc(OC)ccc3n2)cc1 | 84.4% | 15.6 µM | 29.6 µM (≈ 12.5 µg/mL) | – | – | – | – | – | – | – | –
32 | CCCOc1ccc(-c2cc(OCCN3CCCCC3)c3cc(OC)cc(OC)c3n2)cc1 | 93.8% | 3.8 µM | > 222 µM | Active | 6.25 µg/mL | > 100 µg/mL | – | Active | Active | 100 µg/mL (≈ 222 µM) | –
33 | C=COc1cc(-c2ccc(OCCC)cc2)nc2c(OC)cccc12 | 13.3% | – | – | – | – | – | – | – | – | – | –
34 | CCCOc1ccc(-c2cc(OCCN3CCCCCC3)c3c(OC)cccc3n2)cc1 | 74.8% | – | – | – | – | – | – | – | – | – | –
35 | CCCOc1ccc(-c2cc(OCCN(CC)CC)c3cc(OC)c(OC)cc3n2)cc1 | 95.4% | 4.1 µM | > 228 µM | Active | 50 µg/mL | > 100 µg/mL | – | Active | Active | 100 µg/mL (≈ 228 µM) | –
